Calls of active or inactive are those of the source. The rule behind the calls is not given here.
Tests used:
[1] = Inhibition of Hh signaling pathway in mouse NIH3T3 cells incubated for 48 hrs by Gli luciferase reporter assay; assay type: cell-based; settings: NIH3T3, 48 h
How it was run: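 Reporter cells were seeded in 96-well plates, incubated overnight, then treated for 48 h. Lysate luciferase activity was measured with a dual-luciferase system, and firefly signal was normalised to Renilla.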

PANC-1 [2] = assay: Induction of apoptosis in human PANC-1 cells assessed as viable cells at 10 uM incubated for 48 hrs by Annexin V-FITC/PI staining based flow cytometry (reference value: 93.2 %); assay type: functional; settings: read-out: Activity
PANC-1 [3] = assay: Induction of apoptosis in human PANC-1 cells assessed as early apoptotic cells at 10 uM incubated for 48 hrs by Annexin V-FITC/PI staining based flow cytometry (reference value: 1.88 %); assay type: functional
PANC-1 [4] = assay: Induction of apoptosis in human PANC-1 cells assessed as late apoptotic cells at 10 uM incubated for 48 hrs by Annexin V-FITC/PI staining based flow cytometry (reference value: 2.74 %); assay type: functional
PANC-1 [5] = assay: Induction of apoptosis in human PANC-1 cells assessed as necrotic cells at 10 uM incubated for 48 hrs by Annexin V-FITC/PI staining based flow cytometry (reference value: 2.24 %); assay type: functional
BXPC-3 [6] = assay: Induction of apoptosis in human BXPC-3 cells assessed as viable cells at 10 uM incubated for 48 hrs by Annexin V-FITC/PI staining based flow cytometry (reference value: 91.5 %); assay type: functional; settings: read-out: Activity
BXPC-3 [7] = assay: Induction of apoptosis in human BXPC-3 cells assessed as early apoptotic cells at 10 uM incubated for 48 hrs by Annexin V-FITC/PI staining based flow cytometry (reference value: 1.11 %); assay type: functional
BXPC-3 [8] = assay: Induction of apoptosis in human BXPC-3 cells assessed as late apoptotic cells at 10 uM incubated for 48 hrs by Annexin V-FITC/PI staining based flow cytometry (reference value: 6.72 %); assay type: functional
BXPC-3 [9] = assay: Induction of apoptosis in human BXPC-3 cells assessed as necrotic cells at 10 uM incubated for 48 hrs by Annexin V-FITC/PI staining based flow cytometry (reference value: 0.71 %); assay type: functional
BxPC-3 [10] = assay: Antitumor activity aginst human BxPC-3 cells xenografted in BALB/c nude mouse assessed as tumor growth inhibition at 15 mg/kg, ip qd for 21 days; settings: time 21.0 day

IC50 [1] [nM] | Structure (SMILES) | further results
24.8 | O=C(Nc1ccc(Cl)cc1)c1ccc(Nc2nccc(-c3cccnc3)n2)cc1 | –
4.5 | CN1CCN(c2ccc(NC(=O)c3ccc(Nc4nccc(-c5cccnc5)n4)cc3)cc2)CC1 | –
22.5 | COc1ccc(NC(=O)c2ccc(Nc3nccc(-c4cccnc4)n3)cc2)cc1OC | –
10.3 | Cc1cc(F)cc(NC(=O)c2ccc(Nc3nccc(-c4cccnc4)n3)cc2)c1 | –
12.2 | CCOc1ccc(NC(=O)c2ccc(Nc3nccc(-c4cccnc4)n3)cc2)cc1 | –
14.2 | COc1ccc(NC(=O)c2ccc(Nc3nccc(-c4cccnc4)n3)cc2)cc1 | –
29.7 | COc1cc(NC(=O)c2ccc(Nc3nccc(-c4cccnc4)n3)cc2)cc(OC)c1 | –
46.4 | Cc1ccc(NC(=O)c2ccc(Nc3nccc(-c4cccnc4)n3)cc2)cc1F | –
9.1 | COc1ccccc1NC(=O)c1ccc(Nc2nccc(-c3cccnc3)n2)cc1 | –
14.6 | Cc1ccccc1NC(=O)c1ccc(Nc2nccc(-c3cccnc3)n2)cc1 | –
25.6 | O=C(Nc1cccc(C(F)(F)F)c1)c1ccc(Nc2nccc(-c3cccnc3)n2)cc1 | –
18.6 | COc1cc(NC(=O)c2ccc(Nc3nccc(-c4cccnc4)n3)cc2)cc(OC)c1OC | –
13.8 | Cc1cccc(NC(=O)c2ccc(Nc3nccc(-c4cccnc4)n3)cc2)c1 | –
33.5 | O=C(Nc1ccc(N2CCOCC2)c(F)c1)c1ccc(Nc2nccc(-c3cccnc3)n2)cc1 | –
15.1 | CS(=O)(=O)c1ccc(C(=O)Nc2ccc(Cl)c(-c3ccccn3)c2)c(Cl)c1 [VISMODEGIB] | viability at 10 µM (PANC-1 [2]): 91.8%; Activity (PANC-1 [3]): 2.2%; Activity (PANC-1 [4]): 3.3%; Activity (PANC-1 [5]): 2.68%; viability at 10 µM (BXPC-3 [6]): 90.6%; Activity (BXPC-3 [7]): 1.05%; Activity (BXPC-3 [8]): 7.55%; Activity (BXPC-3 [9]): 0.77%; inhibition (BxPC-3 [10]): Active
35.3 | O=C(Nc1ccc(F)cc1)c1ccc(Nc2nccc(-c3cccnc3)n2)cc1 | –
5.5 | CNCc1ccc(C)c(NC(=O)c2ccc(Nc3nc(-c4ccccc4)c4ccccc4n3)cc2)c1 [BMS-833923] | –
28.1 | O=C(Nc1cccnc1)c1ccc(Nc2nccc(-c3cccnc3)n2)cc1 | –
17.3 | O=C(Nc1ccc(N2CCOCC2)cc1)c1ccc(Nc2nccc(-c3cccnc3)n2)cc1 | –
15.9 | O=C(Nc1cccc(F)c1)c1ccc(Nc2nccc(-c3cccnc3)n2)cc1 | –

Source: ChEMBL document CHEMBL6092204, “Synthesis of pyridyl pyrimidine hedgehog signaling pathway inhibitors and their antitumor activity in human pancreatic cancer” (Eur J Med Chem, 2024)
